Where a SMILES comes first, the peptide text is derived from it. [ ]: non-standard residue; d: D form. Aib = CC(C)(N)C(=O)O
Tests used:
[1] = tested on: Human immunodeficiency virus 1; assay: Antiviral activity against HIV1 in human HeLa-CD4-LTR-beta-gal (MAGI) cells assessed as inhibition of viral replication after 48 hrs by multinuclear activation of galactosidase indicator assay; details: Human immunodeficiency virus 1, HeLa
[2] = tested on: Human immunodeficiency virus 1; assay: Binding affinity to HIV1 heptad repeat 1 peptide N36 assessed as melting temperature of drug-HR1 peptide complex
Procedure, shortened: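 HR2 peptide and N36 (HR1) peptide mixed, each at 10 μM final in PBS pH 7.4, incubated 37 °C for 30 min, then followed by CD through thermal unfolding; Tm taken as the midpoint of the unfolding transition.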

Molecule | EC50 [1] | Tm [2]
CC[C@H](C)[C@H](NC(=O)CNC(=O)C(C)(C)NC(=O)[C@@H](NC(=O)[C@H](Cc1ccc(O)cc1)NC(=O)CNC(=O)C(C)(C)NC(=O)[C@@H](NC(=O)[C@H](CCCCN)NC(=O)[C@H](CCCCN)NC(=O)[C@H](CC(=O)O)NC(=O)[C@H](Cc1c[nH]c2ccccc12)NC(=O)[C@H](CCC(=O)O)NC(=O)[C@H](CCC(=O)O)NC(=O)[C@@H](N)Cc1c[nH]c2ccccc12)[C@@H](C)CC)[C@@H](C)O)C(=O)N[C@@H](CCC(=O)O)C(=O)N[C@@H](CCC(=O)O)C(=O)N[C@@H](CC(C)C)C(=O)N[C@H](C(=O)N[C@@H](CCCCN)C(=O)N[C@@H](CCCCN)C(=O)N[C@@H](CO)C(=O)N[C@@H](CCC(=O)O)C(=O)N[C@@H](CCC(=O)O)C(=O)N[C@@H](CCC(N)=O)C(=O)N[C@@H](CCC(N)=O)C(=O)N[C@@H](CCCCN)C(=O)N[C@@H](CCCCN)C(=O)N[C@@H](CC(N)=O)C(=O)O)[C@@H](C)CC (H-WEEWDKKI[Aib]GYT[Aib]GIEELIKKSEEQQKKN-OH) | 270 nM | 
CC[C@H](C)[C@H](NC(=O)CNC(=O)C(C)(C)NC(=O)[C@H](CC(=O)O)NC(=O)[C@H](Cc1c[nH]c2ccccc12)NC(=O)CNC(=O)C(C)(C)NC(=O)[C@@H](N)Cc1c[nH]c2ccccc12)C(=O)N[C@@H](CCC(=O)O)C(=O)N[C@@H](CCC(=O)O)C(=O)N[C@@H](Cc1ccc(O)cc1)C(=O)N[C@H](C(=O)N[C@@H](CCCCN)C(=O)N[C@@H](CCCCN)C(=O)N[C@H](C(=O)N[C@@H](CCC(=O)O)C(=O)N[C@@H](CCC(=O)O)C(=O)N[C@@H](CC(C)C)C(=O)N[C@H](C(=O)N[C@@H](CCCCN)C(=O)N[C@@H](CCCCN)C(=O)N[C@@H](CO)C(=O)N[C@@H](CCC(=O)O)C(=O)N[C@@H](CCC(=O)O)C(=O)N[C@@H](CCC(N)=O)C(=O)N[C@@H](CCC(N)=O)C(=O)N[C@@H](CCCCN)C(=O)N[C@@H](CCCCN)C(=O)N[C@@H](CC(N)=O)C(=O)O)[C@@H](C)CC)[C@@H](C)CC)[C@@H](C)O (H-W[Aib]GWD[Aib]GIEEYTKKIEELIKKSEEQQKKN-OH) | 37.5 nM | 
H-WEEWDKKIEEYTKKIEELIKKS-OH | 60 nM | 63.5 °C
H-WEEWDKKIEEYTKKIEELIKKSEEQQKKN-OH | 0.46 nM | 65 °C
H-WMEWDREINNYTSLIHSLIEES-OH | > 1000 nM | 38.5 °C
H-WMEWDREINNYTSLIHSLIEESQNQQEKN-OH | 46 nM | 48.5 °C
enfuvirtide | 15 nM | 

More lines, main results first:

EC50 [1] | Molecule | Tm [2]
7.1 nM | CC[C@H](C)[C@H](NC(=O)[C@H](CCCCN)NC(=O)[C@H](CCCCN)NC(=O)[C@H](CC(=O)O)NC(=O)[C@H](Cc1c[nH]c2ccccc12)NC(=O)[C@H](CCC(=O)O)NC(=O)[C@H](CCC(=O)O)NC(=O)[C@@H](N)Cc1c[nH]c2ccccc12)C(=O)N[C@@H](CCC(=O)O)C(=O)N[C@@H](CCC(=O)O)C(=O)N[C@@H](Cc1ccc(O)cc1)C(=O)N[C@H](C(=O)N[C@@H](CCCCN)C(=O)N[C@@H](CCCCN)C(=O)N[C@H](C(=O)N[C@@H](CCC(=O)O)C(=O)N[C@@H](CCC(=O)O)C(=O)N[C@@H](CC(C)C)C(=O)N[C@H](C(=O)N[C@@H](CCCCN)C(=O)N[C@@H](CCCCN)C(=O)N[C@@H](CO)C(=O)NC(C)(C)C(=O)N[C@@H](CCC(=O)O)C(=O)N[C@@H](CCC(N)=O)C(=O)N[C@@H](CCC(N)=O)C(=O)NC(C)(C)C(=O)N[C@@H](CCCCN)C(=O)N[C@@H](CC(N)=O)C(=O)O)[C@@H](C)CC)[C@@H](C)CC)[C@@H](C)O (H-WEEWDKKIEEYTKKIEELIKKS[Aib]EQQ[Aib]KN-OH) | 
31.3 nM | CC[C@H](C)[C@H](NC(=O)[C@H](CCCCN)NC(=O)[C@H](CCCCN)NC(=O)[C@H](CC(=O)O)NC(=O)[C@H](Cc1c[nH]c2ccccc12)NC(=O)[C@H](CCC(=O)O)NC(=O)[C@H](CCC(=O)O)NC(=O)[C@@H](N)Cc1c[nH]c2ccccc12)C(=O)N[C@@H](CCC(=O)O)C(=O)N[C@@H](CCC(=O)O)C(=O)N[C@@H](Cc1ccc(O)cc1)C(=O)N[C@H](C(=O)N[C@@H](CCCCN)C(=O)N[C@@H](CCCCN)C(=O)N[C@H](C(=O)N[C@@H](CCC(=O)O)C(=O)N[C@@H](CCC(=O)O)C(=O)N[C@@H](CC(C)C)C(=O)N[C@H](C(=O)N[C@@H](CCCCN)C(=O)N[C@@H](CCCCN)C(=O)N[C@@H](CO)C(=O)NC(C)(C)C(=O)NCC(=O)N[C@@H](CCC(N)=O)C(=O)N[C@@H](CCC(N)=O)C(=O)NC(C)(C)C(=O)NCC(=O)N[C@@H](CC(N)=O)C(=O)O)[C@@H](C)CC)[C@@H](C)CC)[C@@H](C)O (H-WEEWDKKIEEYTKKIEELIKKS[Aib]GQQ[Aib]GN-OH) | 
0.87 nM | CC[C@H](C)[C@H](NC(=O)[C@H](CCCCN)NC(=O)[C@H](CCCCN)NC(=O)[C@H](CC(=O)O)NC(=O)[C@H](Cc1c[nH]c2ccccc12)NC(=O)[C@H](CCC(=O)O)NC(=O)[C@H](CCC(=O)O)NC(=O)[C@@H](N)Cc1c[nH]c2ccccc12)C(=O)N[C@@H](CCC(=O)O)C(=O)N[C@@H](CCC(=O)O)C(=O)N[C@@H](Cc1ccc(O)cc1)C(=O)N[C@H](C(=O)N[C@@H](CCCCN)C(=O)N[C@@H](CCCCN)C(=O)N[C@H](C(=O)NC(C)(C)C(=O)N[C@@H](CCC(=O)O)C(=O)N[C@@H](CC(C)C)C(=O)N[C@H](C(=O)NC(C)(C)C(=O)N[C@@H](CCCCN)C(=O)N[C@@H](CO)C(=O)N[C@@H](CCC(=O)O)C(=O)N[C@@H](CCC(=O)O)C(=O)N[C@@H](CCC(N)=O)C(=O)N[C@@H](CCC(N)=O)C(=O)N[C@@H](CCCCN)C(=O)N[C@@H](CCCCN)C(=O)N[C@@H](CC(N)=O)C(=O)O)[C@@H](C)CC)[C@@H](C)CC)[C@@H](C)O (H-WEEWDKKIEEYTKKI[Aib]ELI[Aib]KSEEQQKKN-OH) | 
25.6 nM | CC[C@H](C)[C@H](NC(=O)[C@H](CCCCN)NC(=O)[C@H](CCCCN)NC(=O)[C@H](CC(=O)O)NC(=O)[C@H](Cc1c[nH]c2ccccc12)NC(=O)[C@H](CCC(=O)O)NC(=O)[C@H](CCC(=O)O)NC(=O)[C@@H](N)Cc1c[nH]c2ccccc12)C(=O)N[C@@H](CCC(=O)O)C(=O)N[C@@H](CCC(=O)O)C(=O)N[C@@H](Cc1ccc(O)cc1)C(=O)N[C@H](C(=O)N[C@@H](CCCCN)C(=O)N[C@@H](CCCCN)C(=O)N[C@H](C(=O)NC(C)(C)C(=O)NCC(=O)N[C@@H](CC(C)C)C(=O)N[C@H](C(=O)NC(C)(C)C(=O)NCC(=O)N[C@@H](CO)C(=O)N[C@@H](CCC(=O)O)C(=O)N[C@@H](CCC(=O)O)C(=O)N[C@@H](CCC(N)=O)C(=O)N[C@@H](CCC(N)=O)C(=O)N[C@@H](CCCCN)C(=O)N[C@@H](CCCCN)C(=O)N[C@@H](CC(N)=O)C(=O)O)[C@@H](C)CC)[C@@H](C)CC)[C@@H](C)O (H-WEEWDKKIEEYTKKI[Aib]GLI[Aib]GSEEQQKKN-OH) | 
2.15 nM | CC[C@H](C)[C@H](NC(=O)[C@H](CC(C)C)NC(=O)[C@H](CCC(=O)O)NC(=O)[C@H](CCC(=O)O)NC(=O)[C@@H](NC(=O)[C@H](CCCCN)NC(=O)C(C)(C)NC(=O)[C@@H](NC(=O)[C@H](Cc1ccc(O)cc1)NC(=O)[C@H](CCC(=O)O)NC(=O)C(C)(C)NC(=O)[C@@H](NC(=O)[C@H](CCCCN)NC(=O)[C@H](CCCCN)NC(=O)[C@H](CC(=O)O)NC(=O)[C@H](Cc1c[nH]c2ccccc12)NC(=O)[C@H](CCC(=O)O)NC(=O)[C@H](CCC(=O)O)NC(=O)[C@@H](N)Cc1c[nH]c2ccccc12)[C@@H](C)CC)[C@@H](C)O)[C@@H](C)CC)C(=O)N[C@@H](CCCCN)C(=O)N[C@@H](CCCCN)C(=O)N[C@@H](CO)C(=O)N[C@@H](CCC(=O)O)C(=O)N[C@@H](CCC(=O)O)C(=O)N[C@@H](CCC(N)=O)C(=O)N[C@@H](CCC(N)=O)C(=O)N[C@@H](CCCCN)C(=O)N[C@@H](CCCCN)C(=O)N[C@@H](CC(N)=O)C(=O)O (H-WEEWDKKI[Aib]EYT[Aib]KIEELIKKSEEQQKKN-OH) | 
0.54 nM | CC[C@H](C)[C@H](NC(=O)[C@H](CC(C)C)NC(=O)[C@H](CCC(=O)O)NC(=O)[C@H](CCC(=O)O)NC(=O)[C@@H](NC(=O)[C@H](CCCCN)NC(=O)[C@H](CCCCN)NC(=O)[C@@H](NC(=O)[C@H](Cc1ccc(O)cc1)NC(=O)[C@H](CCC(=O)O)NC(=O)[C@H](CCC(=O)O)NC(=O)[C@@H](NC(=O)[C@H](CCCCN)NC(=O)C(C)(C)NC(=O)[C@H](CC(=O)O)NC(=O)[C@H](Cc1c[nH]c2ccccc12)NC(=O)[C@H](CCC(=O)O)NC(=O)C(C)(C)NC(=O)[C@@H](N)Cc1c[nH]c2ccccc12)[C@@H](C)CC)[C@@H](C)O)[C@@H](C)CC)C(=O)N[C@@H](CCCCN)C(=O)N[C@@H](CCCCN)C(=O)N[C@@H](CO)C(=O)N[C@@H](CCC(=O)O)C(=O)N[C@@H](CCC(=O)O)C(=O)N[C@@H](CCC(N)=O)C(=O)N[C@@H](CCC(N)=O)C(=O)N[C@@H](CCCCN)C(=O)N[C@@H](CCCCN)C(=O)N[C@@H](CC(N)=O)C(=O)O (H-W[Aib]EWD[Aib]KIEEYTKKIEELIKKSEEQQKKN-OH) | 
0.39 nM | H-WEEWDKKIEEYTKKIEELIKKSEEQQKKNEEELKK-OH | 71.5 °C
1.8 nM | H-YTSLIEELIKKSEEQQKKNEEELKKLEEWAKKWNWF-OH | 

— ChEMBL document CHEMBL1142469, “Identification of minimal sequence for HIV-1 fusion inhibitors” (Bioorg Med Chem, 2008)
